Assays:
Hsp90 = Hsp90 binding assay; details: read-out: Hsp90 binding; binding to SKBr3 cell extracts; competition with GM-Cy3B
PARP = PARP cleavage by Western blot in SKBr3; format: cell-based; details: Homo sapiens, SK-BR-3, read-out: cPARP (PARP cleavage)
Outline: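 SK-BR-3 cells grown in DME/F12 with 10% FBS, 1% L-glutamine and penicillin/streptomycin to 60–70% confluence, then exposed to test compound or DMSO vehicle. Lysed in 50 mM Tris pH 7.4, 150 mM NaCl, 1% NP-40; protein by BCA. 10–50 μg lysate run on SDS–PAGE, blotted to nitrocellulose, probed with rabbit anti-PARP p85 fragment (1:500), then peroxidase secondary (1:3000).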

c-Met = c-Met (Homo sapiens, UniProt P08581); test: scanMAX kinase screen, c-Met; format: binding; details: at 10 μM
Outline: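 Kinase-tagged T7 phage (BL21-derived E. coli host) or HEK-293-made DNA-tagged kinase competed against an immobilised active-site ligand on streptavidin magnetic beads, with test compound at 10 μM (from 40× DMSO stock). Run in SeaBlock/PBS/Tween/DTT binding buffer for 1 h at room temperature. Beads then washed and eluted with 0.5 μM non-biotinylated ligand; kinase in eluate quantified by qPCR.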

scanMAX 402 kinase panel = test: scanMAX kinase screen; format: binding; details: at 10 μM
Outline: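 Competition binding: DNA-tagged kinases (T7 phage in BL21-derived E. coli lysates, or HEK-293-expressed) mixed with biotinylated-ligand streptavidin magnetic beads and test compound (10 μM; 40× DMSO stocks) in SeaBlock/0.17× PBS/Tween 20/6 mM DTT, 1 h RT. Beads washed, eluted 30 min with 0.5 μM free ligand; bound kinase by qPCR. S-score: kinases bound divided by distinct non-mutant kinases tested.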

Hsp70 = details: read-out: Kd for Hsp70; cited from earlier work
[1] = LC/MS–MS analyses of cellular extracts; format: in vitro ADME; details: after 10 min of incubation; data not shown
Aqueous solubility = format: physicochemical

Chain of c-Met (P08581 25-1390): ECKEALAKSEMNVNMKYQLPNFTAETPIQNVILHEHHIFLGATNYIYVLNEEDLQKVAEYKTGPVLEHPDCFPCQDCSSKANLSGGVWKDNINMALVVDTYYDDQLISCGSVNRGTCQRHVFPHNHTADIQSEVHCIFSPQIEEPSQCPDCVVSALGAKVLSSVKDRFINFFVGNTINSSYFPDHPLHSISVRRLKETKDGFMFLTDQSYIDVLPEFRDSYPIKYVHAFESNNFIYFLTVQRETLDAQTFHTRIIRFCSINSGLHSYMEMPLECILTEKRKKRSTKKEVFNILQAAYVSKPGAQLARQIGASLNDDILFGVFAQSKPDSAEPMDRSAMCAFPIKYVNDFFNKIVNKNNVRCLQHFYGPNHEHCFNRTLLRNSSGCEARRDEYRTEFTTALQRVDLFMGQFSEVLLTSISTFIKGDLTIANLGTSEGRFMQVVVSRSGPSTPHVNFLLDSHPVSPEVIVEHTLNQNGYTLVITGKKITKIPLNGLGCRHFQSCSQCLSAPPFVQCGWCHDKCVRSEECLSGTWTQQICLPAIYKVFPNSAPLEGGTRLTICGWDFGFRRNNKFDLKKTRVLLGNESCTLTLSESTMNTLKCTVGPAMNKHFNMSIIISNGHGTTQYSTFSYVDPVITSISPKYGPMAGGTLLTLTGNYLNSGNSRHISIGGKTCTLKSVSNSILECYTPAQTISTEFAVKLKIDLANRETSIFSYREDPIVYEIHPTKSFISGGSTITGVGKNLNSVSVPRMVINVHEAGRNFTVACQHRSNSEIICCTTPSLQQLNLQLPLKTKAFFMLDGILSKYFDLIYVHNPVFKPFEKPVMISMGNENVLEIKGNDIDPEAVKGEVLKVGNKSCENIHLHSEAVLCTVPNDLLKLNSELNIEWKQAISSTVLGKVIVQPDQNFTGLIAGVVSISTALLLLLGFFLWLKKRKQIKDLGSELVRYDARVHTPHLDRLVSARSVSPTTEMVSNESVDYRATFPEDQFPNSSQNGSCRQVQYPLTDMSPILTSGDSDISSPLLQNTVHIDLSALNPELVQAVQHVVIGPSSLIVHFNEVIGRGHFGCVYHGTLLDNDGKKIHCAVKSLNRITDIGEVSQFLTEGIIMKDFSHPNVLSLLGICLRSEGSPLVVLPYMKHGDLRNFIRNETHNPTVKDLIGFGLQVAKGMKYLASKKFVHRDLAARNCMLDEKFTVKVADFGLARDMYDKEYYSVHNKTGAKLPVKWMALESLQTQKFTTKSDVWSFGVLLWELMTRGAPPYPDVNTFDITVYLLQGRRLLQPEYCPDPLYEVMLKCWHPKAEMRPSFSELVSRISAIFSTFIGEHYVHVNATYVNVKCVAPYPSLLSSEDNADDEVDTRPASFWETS

Compound	IC50 (Hsp90)	also measured
C=CC(=O)Nc1ccnc(Sc2c(OC)nc(N3CCN(C)CC3)nc2OC)n1 [27a, N-(2-((4,6-Dimethoxy-2-(4-methylpiperazin-1-yl)pyrimidin-5-yl)-thio)pyrimidin-4-yl)acrylamide]	> 500 µM	
C=CC(=O)Nc1cc(N)nc(Sc2c(OC)nc(N)nc2OC)n1 [compound 31, N-(6-Amino-2-((2-amino-4,6-dimethoxypyrimidin-5-yl)thio)-pyrimidin-4-yl)acrylamide]	> 500 µM	
C=CC(=O)Nc1cc(N)nc(Sc2c(OC)nc(N3CCN(C)CC3)nc2OC)n1 [17a, N-(6-Amino-2-((4,6-dimethoxy-2-(4-methylpiperazin-1-yl)-pyrimidin-5-yl)thio)pyrimidin-4-yl)acrylamide]	> 500 µM	kinase hit in scanMAX screen (c-Met): potential low-affinity kinase hit; EC50 (PARP): 2 µM; activity against the scanMAX 402 kinase panel (scanMAX 402 kinase panel): inert
N#Cc1ccc(COC[C@H]2O[C@@H](n3c(NCc4ccc(Cl)c(Cl)c4)nc4c(N)ncnc43)[C@H](O)[C@@H]2O)cc1 [compound 7, reference compound]		Kd (Hsp70): 0.3 µM
Nc1ncnc2c1ncn2[C@@H]1O[C@H](COP(=O)(O)OP(=O)(O)O)[C@@H](O)[C@H]1O [ADP]		Kd (Hsp70): 0.11 to 0.5 µM
O=c1c(O)c(-c2cc(O)c(O)c(O)c2)oc2cc(O)cc(O)c12 [compound 4, myricetin, reference compound]		EC50 (PARP): > 100 µM; stability in the cells (agent detected in cellular extracts) [1]: virtually undetectable
C=CC(=O)Nc1cc(N)nc(Sc2c(OCC)nc(N3CCN(C)CC3)nc2OCC)n1 [20a, N-(6-Amino-2-((4,6-diethoxy-2-(4-methylpiperazin-1-yl)-pyrimidin-5-yl)thio)pyrimidin-4-yl)acrylamide]	> 500 µM	
C=CC(=O)Nc1cc(N)nc(Sc2c(OCC)nc(N3CCCCC3)nc2OCC)n1 [20c, N-(6-Amino-2-((4,6-diethoxy-2-(piperidin-1-yl)pyrimidin-5-yl)-thio)pyrimidin-4-yl)acrylamide]	> 500 µM	
C=CC(=O)Nc1ccnc(Sc2c(OC)nc(N3CCCC3)nc2OC)n1 [27d, N-(2-((4,6-Dimethoxy-2-(pyrrolidin-1-yl)pyrimidin-5-yl)thio)-pyrimidin-4-yl)acrylamide]	> 500 µM	aqueous solubility (Aqueous solubility): poor aqueous solubility
C=CC(=O)Nc1cccc(Sc2c(OC)nc(N3CCOCC3)nc2OC)c1 [compound 37, N-(3-((4,6-Dimethoxy-2-morpholinopyrimidin-5-yl)thio)phenyl)-acrylamide]	> 500 µM	

Second part, led by results:

IC50 (Hsp90)	Compound	also measured
> 500 µM	C=CC(=O)Nc1ccnc(Sc2c(C)nc(N3CCN(C)CC3)nc2C)n1 [42a, N-(2-((4,6-Dimethyl-2-(4-methylpiperazin-1-yl)pyrimidin-5-yl)-thio)pyrimidin-4-yl)acrylamide]	EC50 (PARP): 5 µM
> 500 µM	C=C(C)C(=O)Nc1ccnc(Sc2c(C)nc(N3CCN(C)CC3)nc2C)n1 [42c, N-(2-((4,6-Dimethyl-2-(4-methylpiperazin-1-yl)pyrimidin-5-yl)-thio)pyrimidin-4-yl)methacrylamide]	
> 500 µM	C=CC(=O)Nc1cc(N)nc(Sc2c(OC)nc(N3CCN(CCOCCOCCOCCO)CC3)nc2OC)n1 [44a]	
> 500 µM	C=CC(=O)Nc1cc(N)nc(Sc2c(OC)nc(N3CCN(C)CC3)nc2OCCOCCOCCOCCO)n1 [45a]	

— article PMC3983365 (Journal of medicinal chemistry, 2014)
